Test results published in ChEMBL document CHEMBL1147663, “Structure-activity relationships of bifunctional peptides based on overlapping pharmacophores at opioid and cholecystokinin receptors” (J Med Chem, 2006).
Activity calls are given as the source filed them. The rule behind the calls is not given here. Where a SMILES comes first, the peptide text is derived from it. [ ]: non-standard residue; d: D form. NMeNle = CCCC[C@H](NC)C(=O)O

Legend:
[1] = target: Mu-type opioid receptor (Rattus norvegicus) (UniProt P33535); assay: (§1) Activity against [35S]GTP-gamma-S binding to rat mu opioid receptor expressed in HN9.10 cells; format: functional, cell-based
Method in brief: (§2)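 Membranes (10 μg) from HN9.10 cells stably expressing hDOR or rMOR; various drug concentrations in duplicate or triplicate, 90 min at 30 °C in HEPES pH 7.4 with GDP, MgCl2, NaCl, 0.1 nM [35S]GTPγS; filtration, scintillation counting.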

[2] = target: T1, Mu-type opioid receptor (Rattus norvegicus, UniProt P33535); assay: as §1; format: functional, cell-based; method in brief: as §2
[3] = target: T1, Mu-type opioid receptor; assay: Displacement of [3H]DAMGO from rat mu opioid receptor expressed in HN9.10 cells; format: cell-based
Method in brief: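 HN9.10 cell membranes (50 μg) expressing rMOR, 10 test concentrations with 1.0 nM [3H]DAMGO in 50 mM Tris pH 7.4 with peptidase inhibitors and BSA, 3 h at 25 °C, duplicates; filtration, scintillation counting. Nonspecific with 10 μM naloxone. Ki by Cheng–Prusoff.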

[4] = target: T2, Gastrin/cholecystokinin type B receptor (Homo sapiens, UniProt P32239); assay: Displacement of [125I]CCK-8(SO3) from human CCK2 receptor expressed in HEK293 cells; format: cell-based
T2 sequence (P32239 whole entry): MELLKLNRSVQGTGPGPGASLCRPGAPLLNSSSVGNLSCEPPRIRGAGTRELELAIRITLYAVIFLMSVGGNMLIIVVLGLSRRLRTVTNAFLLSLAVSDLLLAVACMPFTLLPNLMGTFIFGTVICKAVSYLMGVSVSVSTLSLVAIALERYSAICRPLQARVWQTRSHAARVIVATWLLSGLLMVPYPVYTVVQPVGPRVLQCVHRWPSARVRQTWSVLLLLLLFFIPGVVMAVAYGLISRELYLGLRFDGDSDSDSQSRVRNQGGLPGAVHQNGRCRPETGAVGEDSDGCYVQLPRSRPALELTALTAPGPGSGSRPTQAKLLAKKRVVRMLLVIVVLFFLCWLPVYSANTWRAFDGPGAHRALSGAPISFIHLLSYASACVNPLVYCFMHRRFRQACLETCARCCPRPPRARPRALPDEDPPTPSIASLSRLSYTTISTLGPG

[5] = target: T3, Delta-type opioid receptor (Homo sapiens, UniProt P41143); assay: Activity against [35S]GTP-gamma-S binding to human delta opioid receptor expressed in HN9.10 cells; format: functional, cell-based; method in brief: as §2
[6] = target: T2, Gastrin/cholecystokinin type B receptor; assay: Antagonist activity at CCK2 receptor expressed in HEK293 cells assessed as accumulation of [3H]inositol phosphates by PI assay; format: functional, cell-based
[7] = target: Delta-type opioid receptor (Mus musculus, UniProt P32300); assay: Agonist activity at delta opioid receptor assessed as inhibition of electrically stimulated ICR mouse vas deferens contraction; format: functional, tissue-based
Method in brief: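 Vas deferens from male ICR mice, in 20 mL baths at 0.5 g tension, Mg-free oxygenated Krebs, 37 °C; electrical stimulation 0.1 Hz, 2.0 ms pulses, supramaximal voltage. Cumulative addition to maximal inhibition; integrity checked with 10 nM DPDPE. IC50 by Hill-equation nonlinear least-squares fit, at least four tissues.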

[8] = target: T4, Cholecystokinin receptor type A (Homo sapiens, UniProt P32238); assay: Displacement of [125I]CCK-8(SO3) from human CCK1 receptor expressed in HEK293 cells; format: cell-based
T4 sequence (P32238 whole entry): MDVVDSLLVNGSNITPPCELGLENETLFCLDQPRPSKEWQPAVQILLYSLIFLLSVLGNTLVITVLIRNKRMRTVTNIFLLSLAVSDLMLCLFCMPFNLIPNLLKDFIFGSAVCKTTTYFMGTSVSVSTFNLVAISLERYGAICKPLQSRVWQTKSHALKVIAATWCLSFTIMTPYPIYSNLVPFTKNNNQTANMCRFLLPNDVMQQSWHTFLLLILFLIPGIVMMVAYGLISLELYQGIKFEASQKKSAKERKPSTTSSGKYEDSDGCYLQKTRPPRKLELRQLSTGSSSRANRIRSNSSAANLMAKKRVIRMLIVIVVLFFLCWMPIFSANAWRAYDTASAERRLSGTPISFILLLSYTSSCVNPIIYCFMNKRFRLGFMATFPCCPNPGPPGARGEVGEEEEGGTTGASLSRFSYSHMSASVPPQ

[9] = target: T3, Delta-type opioid receptor; assay: Displacement of [3H]DPDPE from human delta opioid receptor expressed in HN9.10 cells; format: cell-based
Method in brief: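 HN9.10 cell membranes (50 μg) expressing hDOR, 10 test concentrations with 1.0 nM [3H]DPDPE in 50 mM Tris pH 7.4 with peptidase inhibitors and BSA, 3 h at 25 °C, duplicates; filtration, scintillation counting. Nonspecific with 10 μM naloxone. Ki by Cheng–Prusoff.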

[10] = target: Mu-type opioid receptor (Cavia porcellus, UniProt P97266); assay: Agonist activity at mu opioid receptor assessed as inhibition of electrically stimulated Hartley guinea pig ileum contraction; format: functional, tissue-based
Method in brief: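 Longitudinal muscle–myenteric plexus strips from male Hartley guinea pig ileum, 1 g tension, oxygenated Krebs at 37 °C; 0.1 Hz, 0.4 ms supramaximal stimulation. […] Integrity checked with 10 nM PL-017. Hill-equation fit, at least four tissues.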

[11] = target: T5, Cholecystokinin receptor type A (Homo sapiens) (UniProt P32238); settings: HEK293
T5 sequence (whole entry): T4 sequence (P32238 whole entry)

Chain of Delta-type opioid receptor (Mus musculus, UniProt P32300) (P32300 whole entry): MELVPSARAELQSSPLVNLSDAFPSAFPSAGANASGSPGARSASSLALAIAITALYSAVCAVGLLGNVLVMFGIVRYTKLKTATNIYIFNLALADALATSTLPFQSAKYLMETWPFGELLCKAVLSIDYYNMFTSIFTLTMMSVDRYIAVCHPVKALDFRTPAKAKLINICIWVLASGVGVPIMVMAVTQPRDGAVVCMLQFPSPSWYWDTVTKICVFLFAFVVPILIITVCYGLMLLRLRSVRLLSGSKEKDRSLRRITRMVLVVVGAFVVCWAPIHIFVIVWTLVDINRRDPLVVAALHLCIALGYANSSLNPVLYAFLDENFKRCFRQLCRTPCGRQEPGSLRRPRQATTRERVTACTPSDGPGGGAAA
T3 sequence (P41143 whole entry): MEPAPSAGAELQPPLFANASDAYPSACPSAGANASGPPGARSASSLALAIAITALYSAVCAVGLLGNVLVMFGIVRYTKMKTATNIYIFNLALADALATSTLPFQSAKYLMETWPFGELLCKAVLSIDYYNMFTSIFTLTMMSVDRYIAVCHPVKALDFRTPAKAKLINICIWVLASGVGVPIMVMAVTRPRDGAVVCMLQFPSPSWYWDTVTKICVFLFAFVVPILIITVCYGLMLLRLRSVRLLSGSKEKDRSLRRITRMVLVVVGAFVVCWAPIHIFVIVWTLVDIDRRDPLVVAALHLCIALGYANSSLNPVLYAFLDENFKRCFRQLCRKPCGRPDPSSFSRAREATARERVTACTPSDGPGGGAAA
T1 sequence (P33535 whole entry): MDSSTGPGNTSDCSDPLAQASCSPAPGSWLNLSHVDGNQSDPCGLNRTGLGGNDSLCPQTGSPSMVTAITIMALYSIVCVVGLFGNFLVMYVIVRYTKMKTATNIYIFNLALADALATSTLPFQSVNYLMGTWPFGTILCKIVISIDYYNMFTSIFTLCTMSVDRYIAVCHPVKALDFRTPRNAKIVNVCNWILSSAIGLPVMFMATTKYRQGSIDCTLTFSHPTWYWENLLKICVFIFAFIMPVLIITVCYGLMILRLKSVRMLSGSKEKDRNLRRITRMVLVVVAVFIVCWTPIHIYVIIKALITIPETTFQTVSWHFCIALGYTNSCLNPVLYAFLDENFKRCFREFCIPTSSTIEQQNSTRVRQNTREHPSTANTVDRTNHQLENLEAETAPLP
Chain of Mu-type opioid receptor (Rattus norvegicus) (P33535 whole entry): as above
Chain of Mu-type opioid receptor (Cavia porcellus, UniProt P97266) (P97266 whole entry): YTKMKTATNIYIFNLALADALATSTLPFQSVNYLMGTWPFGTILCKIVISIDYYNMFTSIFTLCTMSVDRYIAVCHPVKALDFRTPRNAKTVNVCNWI

Structure (SMILES)	Emax [1] [%]	EC50 [2] [nM]	IC50 [3] [nM]	Ki [3] [nM]	IC50 [4] [nM]	Ki [4] [nM]	EC50 [5] [nM]	Emax [5] [%]	EC50 [6] [nM]	IC50 [7] [nM]	IC50 [8] [nM]	Ki [8] [nM]	IC50 [9] [nM]	Ki [9] [nM]	IC50 [10] [nM]	Log EC50 [11]
CCCC[C@@H](C(=O)N[C@@H](CC(=O)O)C(=O)N[C@@H](Cc1ccccc1)C(N)=O)N(C)C(=O)[C@@H](Cc1c[nH]c2ccccc12)NC(=O)CNC(=O)[C@@H](C)NC(=O)[C@@H](N)Cc1ccc(O)cc1	44	38	50.1	22	1.55	1.5	23	56	6.6	63	316	320	3.47	1.5	150	
CCCC[C@@H](C(=O)N[C@@H](CC(=O)O)C(=O)N[C@@H](Cc1ccccc1)C(N)=O)N(C)C(=O)[C@H](Cc1c[nH]c2ccccc12)NC(=O)CNC(=O)[C@@H](Cc1ccccc1)NC(=O)[C@H](Cc1ccc(O)cc1)NC(=O)[C@@H](N)CC(=O)O	91	81	11500	5200			110	80			3160	3200	550	250		inactive
CCCC[C@@H](C(=O)N[C@@H](CC(=O)O)C(=O)N[C@@H](Cc1ccccc1)C(N)=O)N(C)C(=O)[C@H](Cc1c[nH]c2ccccc12)NC(=O)CNC(=O)CNC(=O)[C@@H](N)Cc1ccc(O)cc1 (H-YGGW[NMeNle]DF-NH2)	100	2	550	240	4.79	4.8	76	68	32	220			200	85	4200	inactive
CCCC[C@H](NC(=O)[C@H](Cc1c[nH]c2ccccc12)NC(=O)CNC(=O)[C@@H](C)NC(=O)[C@@H](N)Cc1ccc(O)cc1)C(=O)N[C@@H](CC(=O)O)C(=O)N[C@@H](Cc1ccccc1)C(N)=O	86	12	18.2	7.8	145	150	5.9	74	8	45	5750	5700	0.525	0.22	160	
CCCC[C@H](NC(=O)[C@@H](Cc1c[nH]c2ccccc12)NC(=O)CNC(=O)[C@@H](Cc1ccccc1)NC(=O)[C@@H](N)Cc1ccc(O)cc1)C(=O)N[C@@H](CC(=O)O)C(=O)N[C@@H](Cc1ccccc1)C(N)=O	160	45	708	300	1740	1700	130	170		170	1950	2000	398	170	2700	
CCCC[C@@H](C(=O)N[C@@H](CC(=O)O)C(=O)N[C@@H](Cc1ccccc1)C(N)=O)N(C)C(=O)[C@H](Cc1c[nH]c2ccccc12)NC(=O)CNC(=O)[C@@H](C)NC(=O)[C@@H](N)Cc1ccc(O)cc1	73	18	89.1	39	1.62	1.6	120	270	4.6	66	5130	5100	5.25	2.2	470	
